Assay results of several laboratories.
Lines come from different studies, so protocols differ. pIC50: −log10 of the molar value.
MAOB: Amine oxidase [flavin-containing] B (MAOB, Homo sapiens, UniProt P27338)

| Compound | target | effect on | mode | method | setting | pIC50 |
| --- | --- | --- | --- | --- | --- | --- |
| COc1cc(C(=O)N2CC[C@@H](O)[C@@H](N)C2)cc2nc(-c3cc4ccccc4n3CC3CC3)n(C)c12 | MAOB | enzyme activity | inhibitor | – | – | 4.80 |
| C#CCNc1nc(NCCCCC2CCN(Cc3ccccc3)CC2)c(C#N)cc1C#N | MAOB | enzyme activity | inhibitor | fluorescence | with preincubation | < 4.30 |
| COc1ccc2c(c1)[nH]c1c(C)nccc12 | MAOB | enzyme activity | inhibitor | – | – | 4.43 |
| [Ba+2].[Cl-].[Cl-] | Inward rectifier potassium channel 2 (KCNJ2, Homo sapiens, UniProt P63252) | ion current | inhibitor | – | – | 5.09 |
| O=c1c2ccccc2[nH]c(=S)n1-c1ccccc1 | Serine protease 1 (PRSS1, Bos taurus, UniProt P00760) | enzyme activity | inhibitor | – | – | 4.07 |
| CC[C@H](C)[C@H](NC(=O)[C@H](Cc1c[nH]c2ccccc12)NC(=O)[C@H](C)NC(=O)[C@@H]1CSCC(=O)N[C@@H](Cc2ccc(O)cc2)C(=O)NCC(=O)N[C@@H](CCC(N)=O)C(=O)N[C@@H](CO)C(=O)N[C@@H](Cc2c[nH]cn2)C(=O)N[C@@H](CO)C(=O)N[C@@H](C)C(=O)N[C@@H](Cc2c[nH]c3ccccc23)C(=O)N1)C(=O)N[C@@H](CC(N)=O)C(=O)N[C@@H](Cc1ccc(O)cc1)C(=O)N[C@@H](CC(N)=O)C(=O)N1CCC[C@H]1C(N)=O | Pancreatic alpha-amylase (Homo sapiens, UniProt P04746) | enzyme activity | inhibitor | absorbance | – | 5.22 |
| C#CCNc1nc(NCCC2CCN(Cc3ccccc3)CC2)c(C#N)c(-c2ccccc2)c1C#N | MAOB | enzyme activity | inhibitor | fluorescence | with preincubation | < 4.00 |
| COc1ccc(/C=C/C(=O)N2CCN(Cc3ccccc3)CC2)cc1OC | MAOB | enzyme activity | inhibitor | fluorescence | – | 5.72 |
| CC(C)(C)c1ccc(NC(=O)c2ncn(CC(=O)NCc3ccc4c(c3)OCO4)n2)cc1 | Histone-lysine N-methyltransferase SUV39H2 (SUV39H2, Homo sapiens, UniProt Q9H5I1) | enzyme activity | inhibitor | – | – | < 3.60 |
| CSCC[C@@H]1NC(=O)[C@H](CC(N)=O)NC(=O)[C@H](CCCNC(=N)N)NC(=O)[C@H]([C@@H](C)O)NC(=O)[C@H](Cc2ccc(O)cc2)NC(=O)[C@@H](NC(=O)[C@H](C)N)CSSC[C@@H](C(N)=O)NC(=O)[C@H](CCC(N)=O)NC(=O)[C@H](CC(N)=O)NC1=O | Lysine-specific demethylase 4C (KDM4C, Homo sapiens, UniProt Q9H3R0) | enzyme activity | inhibitor | TR-FRET | – | 3.39 |
| C[C@H](N)Cn1ncc2ccc3c(c21)CCCO3 | Beta-1 adrenergic receptor (ADRB1, Homo sapiens, UniProt P08588) | ligand displacement | – | radioligand | – | 5.30 |
| C#CCNc1nc(NCCCC2CCN(Cc3ccccc3)CC2)c(C#N)cc1C#N | MAOB | enzyme activity | inhibitor | fluorescence | with preincubation | < 4.00 |
| O=[N+]([O-])c1cc(Cl)c(O)c(Cl)c1 | Sulfotransferase 1A1 (SULT1A1, Homo sapiens, UniProt P50225, R213H) | enzyme activity | inhibitor | – | – | 6.15 |
